Experimental data reported in ChEMBL document CHEMBL1127368, “Selective kappa-opioid agonists: synthesis and structure-activity relationships of piperidines incorporating on oxo-containing acyl group” (J Med Chem, 1994).

Assays:
[1] = target: Kappa-type opioid receptor (Mus musculus, UniProt P33534); assay: Evaluated for the binding affinity at kappa receptor
[2] = test system: Mus musculus; assay: Tested for in vivo locomotor impairment/sedation in mouse rotarod test; format: functional
In short: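 Locomotor impairment/sedation measured on a rotarod in mice of 20-35 g. Ten animals per dose. ED50 with 95% confidence intervals obtained by regression analysis.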

[3] = test system: Mus musculus; assay: Tested for in vivo antinociceptive activity in mouse tail-flick assay; format: functional
In short: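 Tail-flick antinociception in mice of 20-35 g. Ten animals per dose. ED50 with 95% confidence intervals obtained by probit analysis.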

[4] = test system: Mus musculus; assay: Tested for in vivo antinociceptive activity in mouse abdominal constriction assay; format: functional; conditions: Abdomen
In short: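 Mice of 20-35 g. Abdominal constriction induced with phenyl-p-benzoquinone. Ten animals per dose. ED50 with 95% confidence intervals obtained by regression analysis.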

[5] = target: Mu-type opioid receptor (Mus musculus, UniProt P42866); assay: Evaluated for the binding affinity at mu receptor
Mu-type opioid receptor, sequence (P42866 whole entry): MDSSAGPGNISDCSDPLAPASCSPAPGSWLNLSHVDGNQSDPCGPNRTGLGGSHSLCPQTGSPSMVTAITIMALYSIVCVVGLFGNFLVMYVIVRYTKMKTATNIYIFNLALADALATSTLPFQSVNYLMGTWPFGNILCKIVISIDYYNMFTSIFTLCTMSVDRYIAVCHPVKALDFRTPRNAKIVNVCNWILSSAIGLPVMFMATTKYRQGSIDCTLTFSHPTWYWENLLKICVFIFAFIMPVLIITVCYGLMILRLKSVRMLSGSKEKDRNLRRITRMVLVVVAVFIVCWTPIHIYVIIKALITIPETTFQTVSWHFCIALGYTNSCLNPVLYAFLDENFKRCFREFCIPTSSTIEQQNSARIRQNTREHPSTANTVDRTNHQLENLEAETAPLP

[6] = target: Sigma non-opioid intracellular receptor 1 (Mus musculus, UniProt O55242); assay: Evaluated for the binding affinity at sigma receptor
Sigma non-opioid intracellular receptor 1, sequence (O55242 whole entry): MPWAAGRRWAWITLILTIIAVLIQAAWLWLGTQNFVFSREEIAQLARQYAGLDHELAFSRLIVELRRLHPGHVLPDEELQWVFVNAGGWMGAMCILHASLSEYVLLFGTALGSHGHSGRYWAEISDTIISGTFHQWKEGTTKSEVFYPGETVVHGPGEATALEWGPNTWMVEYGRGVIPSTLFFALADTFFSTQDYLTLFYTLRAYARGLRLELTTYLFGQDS

[7] = target: Delta-type opioid receptor (Mus musculus, UniProt P32300); assay: Evaluated for the binding affinity at delta receptor
Delta-type opioid receptor, sequence (P32300 whole entry): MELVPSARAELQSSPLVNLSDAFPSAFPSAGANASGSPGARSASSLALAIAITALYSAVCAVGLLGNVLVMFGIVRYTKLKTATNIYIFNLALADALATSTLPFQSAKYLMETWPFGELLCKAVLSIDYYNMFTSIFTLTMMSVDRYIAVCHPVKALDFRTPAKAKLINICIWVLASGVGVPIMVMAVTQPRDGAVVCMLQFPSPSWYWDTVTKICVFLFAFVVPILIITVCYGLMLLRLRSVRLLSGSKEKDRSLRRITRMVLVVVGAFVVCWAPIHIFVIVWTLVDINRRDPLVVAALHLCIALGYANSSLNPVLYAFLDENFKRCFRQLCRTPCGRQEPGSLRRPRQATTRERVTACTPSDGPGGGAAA

[8] = test system: Rattus norvegicus; assay: Tested for in vivo antinociceptive activity in rat abdominal constriction; format: functional; conditions: Abdomen
In short: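 Male SD rats, 180-350 g. Abdominal constriction induced with phenyl-p-benzoquinone. Ten animals per dose. ED50 with 95% confidence intervals obtained by probit analysis.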

[9] = test system: Rattus norvegicus; assay: Tested for in vivo locomotor impairment/sedation in rat rotarod; format: functional
In short: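 Male SD rats, 180-350 g. Trained in six 5-min sessions over 2 days. Rotarod accelerated from 3 to 30 rpm across five sessions. Ten animals per dose. ED50 with 95% confidence intervals obtained by regression analysis.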

[10] = test system: Rattus norvegicus; assay: Tested for in vivo antinociceptive activity in rat abdominal constriction assay; conditions: Abdomen

Kappa-type opioid receptor, sequence (P33534 whole entry): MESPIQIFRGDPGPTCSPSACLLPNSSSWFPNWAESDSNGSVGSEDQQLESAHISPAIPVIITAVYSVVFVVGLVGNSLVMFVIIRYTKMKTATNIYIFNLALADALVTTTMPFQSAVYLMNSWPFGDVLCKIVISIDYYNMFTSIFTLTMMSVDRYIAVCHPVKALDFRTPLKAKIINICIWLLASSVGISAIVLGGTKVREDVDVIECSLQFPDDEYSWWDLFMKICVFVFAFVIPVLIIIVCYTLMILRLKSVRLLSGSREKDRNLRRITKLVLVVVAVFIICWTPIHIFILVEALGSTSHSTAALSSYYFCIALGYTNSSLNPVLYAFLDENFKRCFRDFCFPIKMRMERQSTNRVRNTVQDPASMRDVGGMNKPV

| SMILES | Ki [1] [nM] | ED50 [2] [µmol/kg] | ED50 [3] [µmol/kg] | ED50 [4] [µmol/kg] | Ki [5] [µM] | Ki [6] [nM] | Ki [7] [nM] | ED50 [8] [µmol/kg] | ED50 [9] [µmol/kg] | ED50 [10] [µmol/kg] |
| --- | --- | --- | --- | --- | --- | --- | --- | --- | --- | --- |
| C=CCN(C)C[C@@H]1CCCCN1C(=O)Cc1ccc2c(c1)CCCC2=O | 19.2 | 8.66 | 3.42 | 0.37 |  |  |  |  |  |  |
| O=C1CCCc2cc(CC(=O)N3CCCC[C@H]3CN3CCCC3)ccc21 | 7.6 |  | 0.59 | 0.35 |  |  |  |  |  |  |
| CCCN(C)C[C@@H]1CCCCN1C(=O)Cc1ccc2c(c1)CCCC2=O | 22.2 | 7.99 | 6.81 | 0.62 |  |  |  |  |  |  |
| O=C(Cc1ccc2c(c1)CCCC2)N1CCCC[C@H]1CN1CCCC1 | 0.81 |  | 2.67 | 0.57 |  |  |  |  |  |  |
| CC(C)N(C)C[C@@H]1CCCCN1C(=O)Cc1ccc2c(c1)CCCC2=O | 4.07 | 1.02 | 1.2 | 0.22 |  |  |  |  |  |  |
| O=C1CCCc2ccc(CC(=O)N3CCCC[C@H]3CN3CCCC3)cc21 | 5.61 |  | > 3 | ~1 |  |  |  |  |  |  |
| CCN(C)C[C@@H]1CCCCN1C(=O)Cc1ccc2c(c1)CCCC2=O | 10.3 | 2.3 | 1.77 | 0.18 |  |  |  |  |  |  |
| CN(C[C@@H]1CCCCN1C(=O)Cc1ccc2c(c1)CCCC2=O)C1CCCC1 | 20 | 10 | 6.34 | 0.55 |  |  |  |  |  |  |
| CCN(CC)C[C@@H]1CCCCN1C(=O)Cc1ccc2c(c1)CCCC2=O | 80.3 | 23.7 | 12.6 | 1.2 |  |  |  |  |  |  |
| CN(C)C[C@@H]1CCCCN1C(=O)Cc1ccc2c(c1)CCCC2=O | 47 | 5.1 | 2.15 | 0.47 | 6.79 | 1210 | > 100 | 0.73 | 26.5 |  |
| CN(C[C@@H]1CCCCN1C(=O)Cc1ccc2c(c1)CCCC2=O)C1CC1 | 52.1 | 13.7 | 7.85 | 0.4 |  |  |  |  |  |  |
| CN(CC1CC1)C[C@@H]1CCCCN1C(=O)Cc1ccc2c(c1)CCCC2=O | 30.4 | 16.6 | 16.5 | 1.36 |  |  |  |  |  |  |
| C#CCN(C)C[C@@H]1CCCCN1C(=O)Cc1ccc2c(c1)CCCC2=O | 6.24 | 4.12 | 5.11 | 0.16 |  |  |  |  |  |  |
| O=C1CCCCc2cc(CC(=O)N3CCCC[C@H]3CN3CCCC3)ccc21 | 5.44 |  | > 3 | > 1.5 |  |  |  |  |  |  |
| CN(C[C@@H]1CCCCN1C(=O)Cc1ccc2c(c1)CCCC2=O)C(C)(C)C | > 100 |  | > 30 |  |  |  |  |  |  |  |
| CN(C[C@@H]1CCCCN1C(=O)Cc1ccc2c(c1)CCCC2=O)C1CCC1 | 34.8 | 3.32 | 1.45 | 0.34 |  |  |  |  |  |  |
| O=C1CCc2cc(CC(=O)N3CCCC[C@H]3CN3CCCC3)ccc21 | 7.93 |  | > 30 | > 1.5 |  |  |  |  |  |  |
| O=C1CCCc2sc(CC(=O)N3CCCC[C@H]3CN3CCCC3)cc21 | 6.54 |  | 13.5 | 1.41 |  |  |  |  |  |  |
| O=C(Cc1ccc(C(F)(F)F)cc1)N1CCCC[C@H]1CN1CCCC1 | 0.64 | 0.28 | 0.32 | 0.1 |  |  |  | 0.11 | 0.35 |  |
| CN1CC[C@]23c4c5ccc(O)c4O[C@H]2[C@@H](O)C=C[C@H]3[C@H]1C5 [MORPHINE] |  |  | 9.8 | 1.34 |  |  |  |  |  | 0.86 |
